Measurements published in ChEMBL document CHEMBL1140662, “Benzo[b]thiophene-based histone deacetylase inhibitors” (Bioorg Med Chem Lett, 2007).

Experiments:
Histone deacetylase 1 [1] = biological target: T1, Histone deacetylase 1 (Homo sapiens, UniProt Q13547); assay: Inhibition of HDAC1
In short: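 Epitope-tagged human HDAC1 complex, immuno-purified from stably expressing mammalian cells, tested against a commercial HDAC substrate. IC50 values are means of three experiments.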

[2] = Antiproliferative activity against mouse SC9 cells; format: functional, cell-based
In short: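 Murine erythroleukemia SC-9 cells were exposed to vehicle or increasing compound concentrations for 48 h, and proliferation was read by MTS assay. IC50 values are means of three experiments.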

Histone deacetylase 1 [3] = biological target: T1, Histone deacetylase 1; assay: Inhibition of HDAC1 at 10 uM

T1 sequence (Q13547 whole entry): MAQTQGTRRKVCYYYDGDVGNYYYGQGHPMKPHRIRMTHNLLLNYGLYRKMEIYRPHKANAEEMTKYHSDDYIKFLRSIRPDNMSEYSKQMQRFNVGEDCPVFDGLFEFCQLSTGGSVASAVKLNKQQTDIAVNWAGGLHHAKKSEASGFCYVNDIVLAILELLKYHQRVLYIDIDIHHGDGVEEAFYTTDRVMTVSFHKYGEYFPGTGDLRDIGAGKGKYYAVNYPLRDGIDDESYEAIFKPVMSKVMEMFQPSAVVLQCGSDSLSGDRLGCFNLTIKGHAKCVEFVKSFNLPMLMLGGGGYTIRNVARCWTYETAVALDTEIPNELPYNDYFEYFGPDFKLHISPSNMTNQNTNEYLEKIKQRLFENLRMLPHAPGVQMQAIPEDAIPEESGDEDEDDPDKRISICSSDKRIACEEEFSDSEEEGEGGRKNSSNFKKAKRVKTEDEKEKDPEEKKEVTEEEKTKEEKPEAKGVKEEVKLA

`CCC(C(=O)Nc1ccc2cc(C(=O)NO)sc2c1)c1ccccc1` (stereo unspecified) showed an IC50 (Histone deacetylase 1 [1]) of 40 nM and an IC50 [2] of 225 nM.
With `COC(=O)c1ccc2cc(C(=O)NO)sc2c1` the IC50 [2] was 13900 nM.
Molecule `O=C(NCCc1ccccc1)c1ccc2sc(C(=O)NO)cc2c1` has an IC50 (Histone deacetylase 1 [1]) of 155 nM and an IC50 [2] of 5330 nM.
Molecule `O=C(Cc1ccccc1)Nc1ccc2cc(C(=O)NO)sc2c1` has an IC50 (Histone deacetylase 1 [1]) of 10 nM and an IC50 [2] of 220 nM.
With `O=C(NCc1ccccc1)c1ccc2sc(C(=O)NO)cc2c1` the IC50 (Histone deacetylase 1 [1]) was 75 nM and the IC50 [2] was 1700 nM.
`O=C(CCc1ccccc1)Nc1ccc2cc(C(=O)NO)sc2c1` showed an IC50 (Histone deacetylase 1 [1]) of 55 nM and an IC50 [2] of 5580 nM.
With `O=C(NO)c1cc2cc(CNCCc3ccccc3)ccc2s1` the IC50 (Histone deacetylase 1 [1]) was 200 nM and the IC50 [2] was 945 nM.
Work on `O=C(NO)c1ccsc1` yielded an IC50 (Histone deacetylase 1 [1]) of 9700 nM.
`O=C(Cc1ccccc1)NCc1ccc2cc(C(=O)NO)sc2c1` showed an IC50 (Histone deacetylase 1 [1]) of 70 nM and an IC50 [2] of 1220 nM.
With `O=C(Nc1ccc2cc(C(=O)NO)sc2c1)c1ccccc1` the IC50 [2] was 2900 nM.
Molecule `O=C(NO)c1cc2ccc(CNc3ccccc3)cc2s1` has an IC50 (Histone deacetylase 1 [1]) of 45 nM and an IC50 [2] of 1780 nM.
Molecule `O=C(NO)c1cc2cc(CNCc3ccccc3)ccc2s1` has an IC50 [2] of 475 nM.
Molecule `CC[C@@H](C(=O)Nc1ccc2cc(C(=O)NO)sc2c1)c1ccccc1` has an IC50 (Histone deacetylase 1 [1]) of 60 nM and an IC50 [2] of 530 nM.
Molecule `O=C(Nc1ccccc1)c1ccc2sc(C(=O)NO)cc2c1` has an IC50 (Histone deacetylase 1 [1]) of 600 nM and an IC50 [2] of 6140 nM.
In the case of `COc1ccc(CC(=O)Nc2ccc3cc(C(=O)NO)sc3c2)cc1`, the IC50 (Histone deacetylase 1 [1]) is reported as 20 nM and the IC50 [2] is reported as 205 nM.
`O=C(Cc1ccccc1)Nc1ccc2sc(C(=O)NO)cc2c1` gave an IC50 (Histone deacetylase 1 [1]) of 30 nM and an IC50 [2] of 1160 nM.
For `O=C(NO)c1cccs1`, the IC50 (Histone deacetylase 1 [1]) was 6600 nM.
In the case of `O=C(NO)c1csc2ccccc12`, the inhibition (Histone deacetylase 1 [3]) is reported as 38%.
Work on `O=C(NCc1ccc2cc(C(=O)NO)sc2c1)c1ccccc1` yielded an IC50 (Histone deacetylase 1 [1]) of 10 nM and an IC50 [2] of 190 nM.
For `O=C(NO)c1cc2ccc(CNCc3ccccc3)cc2s1`, the IC50 (Histone deacetylase 1 [1]) was 50 nM and the IC50 [2] was 160 nM.
For `O=C(NO)c1cc2ccc(CNCCc3ccccc3)cc2s1`, the IC50 (Histone deacetylase 1 [1]) was 128 nM and the IC50 [2] was 455 nM.
Molecule `CC[C@H](C(=O)Nc1ccc2cc(C(=O)NO)sc2c1)c1ccccc1` has an IC50 (Histone deacetylase 1 [1]) of 20 nM and an IC50 [2] of 140 nM.
With `O=C(NO)c1cc2cc(CNc3ccccc3)ccc2s1` the IC50 (Histone deacetylase 1 [1]) was 175 nM and the IC50 [2] was 4870 nM.
For `O=C(NC(c1ccccc1)c1ccccc1)c1ccc2cc(C(=O)NO)sc2c1`, the IC50 (Histone deacetylase 1 [1]) was 285 nM and the IC50 [2] was 2960 nM.
`O=C(Cc1ccc(F)cc1)Nc1ccc2cc(C(=O)NO)sc2c1` gave an IC50 (Histone deacetylase 1 [1]) of 20 nM and an IC50 [2] of 230 nM.
`O=C(NCc1ccccc1)c1ccc2cc(C(=O)NO)sc2c1` showed an IC50 (Histone deacetylase 1 [1]) of 55 nM and an IC50 [2] of 1100 nM.
